Rows were chosen to be rich in hits. Some 2.5% of all compounds tested hit in one or more screens of this group.
TRPC6 inh: mouse TRPC6 channel inhibitors, primary screen, cell-based, HEK293, membrane potential dye; Short transient receptor potential channel 6 (Mus musculus), Q61143; ACh-evoked depolarization; hits give low values; B-score at 10 µM; 310,000 compounds, 1.1% hits; AID 2553, 2010;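 active means B-score under library mean minus 3 SD, initial fluorescence not abnormally high, positive integrated signal ratio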;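 further: B-score derived from integrated fluorescence ratio over the kinetic read; more negative B-score means stronger inhibition of depolarization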
TRPC4 act: activators of mouse TRPC4 channel, primary screen, Fluo4 calcium, HEK293 TRPC4beta/mu-opioid cells; B-score at 10 µM; 310,000 compounds, 0.49% hits; Fluo4 calcium fluorescence; hits give high values; AID 2237, 2010; Short transient receptor potential channel 4 (Mus musculus), Q9QUQ5;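 active means B-score above 5 SD of library B-scores, and initial fluorescence ratio not above library mean plus 5 SD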;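 further: positive B-score marks a calcium rise read as TRPC4 activation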
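System – HEK293 cells stably co-expressing mouse TRPC4beta and mu-opioid receptor · Signal – Fluo4 calcium-sensitive dye fluorescence, kinetic, 1 Hz baseline · Benchmarks – buffer (low) and maximal DAMGO (high) · Read-out – B score of integrated fluorescence ratio per well · Incubation – dye loading 45 min room temperature, 110 s kinetic read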
TRPC6 act: mouse TRPC6 channel activators, primary screen, cell-based, HEK293, membrane potential dye; HEK293-TRPC6 membrane potential dye fluorescence; hits give high values; 310,000 compounds, 0.13% hits; AID 2550, 2010; B-score at 10 µM;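 active means B-score of the integrated fluorescence ratio above library mean plus 3 SD, and starting fluorescence ratio within library mean plus 5 SD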;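 further: higher score means more depolarization so channel activation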
TRPC4 PAM: positive allosteric modulators of TRPC4, primary screen, cell-based, mouse TRPC4beta, HEK293 mu-opioid, Fluo-4 calcium; Short transient receptor potential channel 4 (Mus musculus), Q9QUQ5; DAMGO EC20, Fluo-4 Ca2+ flux; hits give high values; B-score at 10 µM; 310,000 compounds, 0.42% hits; AID 2227, 2009;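 active means B-score of calcium response area above 5 SD of library B-scores, with initial fluorescence ratio within 5 SD of library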
TRPC4 inh: inhibitors of mouse TRPC4 channel, primary screen, Fluo4 calcium, HEK293 TRPC4beta/mu-opioid cells | Short transient receptor potential channel 4 (Mus musculus), Q9QUQ5 | DAMGO-evoked Fluo4 calcium flux; hits give low values | B-score at 10 µM | 300,000 compounds, 0.39% hits | AID 2247, 2010;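 active means B-score over 3 SD under the library average, no early fluorescence shift, positive overall ratio signal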
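Signal: kinetic Fluo4 fluorescence imaging of calcium influx. Material: stable TRPC4beta/mu-opioid receptor HEK293 cells. Probe or stimulus: DAMGO in two steps, submaximal then maximal.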
Pemphigus Ab inh: inhibitors of pemphigus antibody binding to DSG3, primary screen, biochemical, bead-based, flow cytometry, scFv-GFP. binding (percent of control), % at 10 µM. DSG3-coupled beads, scFv-anti-DSG3-GFP binding; hits give low values. 310,000 compounds, 0.48% hits;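 active means binding more than 3 SD below its plate's average and above zero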;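 further: hits lower antibody fragment binding to DSG3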
Hits are given with their value; n = inactive; x = not tested or not shown.

SMILES	TRPC6 inh	TRPC4 act	TRPC6 act	TRPC4 PAM	TRPC4 inh	Pemphigus Ab inh
C=CCn1c(NC(C)c2cc(Cl)ccc2O)nc2ccccc21 (configuration not stated)	n	n	n	n	-6	n
O=C1Nc2ccccc2/C1=N/N=C/c1ccc(-c2ccc([N+](=O)[O-])cc2)o1	n	n	n	n	n	72
CN(CC(=O)OCC(=O)NCC(F)(F)F)S(=O)(=O)c1ccc(Cl)cc1	n	n	n	n	n	n
Clc1ccc(OCc2nn3c(C4CCCCC4)nnc3s2)cc1	n	n	n	13	n	n
N=C1C(=O)OCC1c1ccccc1NC(=O)CN1CCOCC1 (configuration not stated)	n	n	n	n	n	n
CC(=O)Nc1ccc(S(=O)(=O)NNC(=O)c2cccc(Cl)c2)cc1	n	n	n	n	n	n
CC1CCC(C(=O)NC(C(=O)Nc2ccccn2)C(C)C)CC1 (configuration not stated)	n	n	n	n	n	n
O=[N+]([O-])c1ccc(Cn2cc(-c3cccc(C(F)(F)F)c3)nn2)cc1	n	n	n	n	n	n
O=C(NC1CCN(Cc2ccccc2)CC1)C12CC3CC(CC(C3)C1)C2	n	123	n	n	n	x
COc1ccc(CN(C(=O)c2snc(C(N)=O)c2N)C(CC(C)C)C(=O)NC2CCCCC2)cc1 (configuration not stated)	n	n	n	n	-7	n
Cc1ccc(C(=O)C2=C(O)C(=O)N(Cc3cccnc3)C2c2ccc(Cl)c(Cl)c2)o1 (configuration not stated)	n	n	n	n	-6	n
Cc1ccc2c(c1)C(=O)N(CCCCO)C2=O	n	n	n	n	n	69
CC(C)(C)n1nnnc1C(c1ccncc1)N(Cc1ccccc1)Cc1ccco1 (configuration not stated)	n	n	n	10	n	n
O=C(NC(C(=O)N/N=C/c1ccccn1)c1n[nH]c(=O)c2ccccc12)c1ccccc1 (configuration not stated)	n	n	n	n	n	n
O=C(Nc1ccccc1)NC1CCN(Cc2c(F)cccc2Cl)CC1	n	n	n	n	n	x
Cc1nc(Cl)c2c(n1)N(CC(N)=O)C(=O)CO2	n	n	n	n	n	n
CCN1C[C@@H]2[C@@H]3C(=O)N(C)C(=O)[C@@H]3[C@](C)(C1=O)N2C(=O)c1ccc(F)cc1	x	x	x	x	x	n
CC(=O)Cn1ncc(N2CCOCC2)cc1=O	n	n	n	n	-8	n
CCN(c1ccccc1)S(=O)(=O)c1ccc(Cl)c(NC(=O)CSc2n[nH]c(N)n2)c1	n	n	n	n	n	n
COc1ccc(NC(=O)c2c[nH]n3c(=O)cc(C4CCN(C(=O)OC(C)(C)C)CC4)nc23)cc1Cl	n	n	n	n	-7	n
COc1ccccc1-c1cc(-c2ccccc2)nc(=O)[nH]1	n	n	n	21	n	n
O=C(COc1cccc2ccccc12)N/N=C/c1ccccc1OCc1ccc(C(=O)O)cc1	n	n	n	n	-5	n
CCC1(C(=O)c2ccccc2)C(c2ccc([N+](=O)[O-])cc2)C1(C(=O)OC)C(=O)OC (configuration not stated)	n	n	n	n	-7	n
Cc1c(Cl)c(C(=O)Nc2nc3ccccc3n2CCN2CCCCC2)nn1C	-8.2	n	n	n	n	x
COc1ccc(-c2csc3ncnc(N4CCN(S(=O)(=O)c5cccs5)CC4)c23)cc1	n	n	n	n	n	n
SMILES	TRPC6 inh	TRPC4 act	TRPC6 act	TRPC4 PAM	TRPC4 inh	Pemphigus Ab inh
OCCC1CN(Cc2nc3ccccc3s2)CCN1CCc1ccccc1 (configuration not stated)	n	60	n	n	n	n
NC(=O)C1CCN(CC(=O)Nc2ccccc2C(=O)NC2CC2)CC1	x	x	x	x	x	n
COc1ccccc1C(=O)Nc1c2c(nn1-c1cccc(C)c1C)CS(=O)(=O)C2	n	n	n	n	n	32
O=C(c1cccc(F)c1)N1CCN(C2CCCCC2)CC1	n	n	n	n	n	n
COc1cc(/C=N/Nc2ccccc2[N+](=O)[O-])cc(OC)c1O	n	n	n	n	n	n
Cc1cc2oc(=O)cc(-c3ccccc3)c2c(C)c1-c1ccc(F)c(Cl)c1	x	x	x	x	x	74.1
NC(=O)C1CCCN(CC(O)COCc2ccc(Cl)cc2)C1 (configuration not stated)	n	189	n	n	n	n
CCOc1ncccc1C(=O)NCC(c1ccccc1)N(C)C (configuration not stated)	n	126	n	n	n	n
O=C1c2ccccc2C(=O)N1CCc1csc(NNc2nc(CCN3C(=O)c4ccccc4C3=O)cs2)n1	n	n	n	n	n	75.7
O=C(CNC(=O)C1COc2ccccc2O1)Nc1ccc(F)c(F)c1 (configuration not stated)	x	x	x	x	x	n
COc1ccc(OC)c(S(=O)(=O)N2CCCC(C(=O)N3CCCCCC3)C2)c1 (configuration not stated)	n	n	n	n	n	n
COC(=O)c1ccccc1NC(=O)c1cnn2cccnc12	n	n	n	54	n	n
c1csc(CNc2nc(-c3cccs3)nc3ccccc23)c1	n	n	n	n	-6	n
CC(=O)C1=C(c2ccc(Br)cc2)C(=O)c2ccccc2C1=O	n	n	n	35	n	n
COc1ccc(CCn2c(=N)c(C(=O)NCc3ccco3)cc3c(=O)n4ccccc4nc32)cc1OC	x	x	x	x	x	n
COc1ccc(C(CNC(=O)c2cc(SC)ccc2Cl)N(C)C)cc1 (configuration not stated)	n	118	n	n	n	n
Cn1cc(Br)c(C(=O)NNC(=O)Nc2ccccc2C(F)(F)F)n1	n	n	n	n	n	n
CCCC(=O)c1ccc(N2CCN(C(=O)c3ccccc3Br)CC2)c(F)c1	n	n	n	11	n	x
CSc1nnc(NC(=O)c2ccc(S(=O)(=O)N3CCOCC3)cc2)s1	n	n	n	n	n	n
CCCn1c(C)nc2c(c1=O)c1nc3ccccc3nc1n2-c1ccccc1	x	x	x	x	x	88
CCOC(=O)c1cc2c(=O)n3cccc(C)c3nc2n(Cc2ccco2)c1=NC(=O)c1cccnc1	x	x	x	x	x	n
Cc1ccc(S(=O)(=O)NCCc2nnc3ccc(N4CCOCC4)nn23)cc1	x	x	x	x	x	n
CCn1cc(CN2CCCC(C(=O)Nc3cccc(-c4cc5ccccc5[nH]4)c3)C2)c(C)n1 (configuration not stated)	n	n	n	n	n	n

Compound activity deposited in PubChem by several laboratories.
